{"source": "paper PMC9401513", "about": "(Clinical Cancer Research, 2021)", "molecules": {"B1": {"name": "cofetuzumab pelidotin (conjugate, chains of the INN, looked up)", "VH": "QVQLVQSGPEVKKPGASVKVSCKASGYTFTDYAVHWVRQAPGKRLEWIGVISTYNDYTYNNQDFKGRVTMTRDTSASTAYMELSRLRSEDTAVYYCARGNSYFYALDYWGQGTSVTVSS", "VL": "EIVLTQSPATLSLSPGERATLSCRASESVDSYGKSFMHWYQQKPGQAPRLLIYRASNLESGIPARFSGSGSGTDFTLTISSLEPEDFAVYYCQQSNEDPWTFGGGTKLEIK", "modifications": "auristatin-0101 payload, vc linker"}}, "key": {"[1]": {"test_system": "patients with advanced solid tumors", "assay": "Dose-limiting toxicity, MTD and RP2D determination", "assay_type": "in vivo, human", "summary_of_the_method": "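Dose escalation followed the modified toxicity probability interval method. Target DLT rate was 25%, with an acceptable interval of 20–30%, a beta(0.75, 0.65) prior and a 0.975 exclusion threshold. DLTs were treatment-related events in cycle 1, monitored over 28 days: grade 4 neutropenia >7 days, grade ≥3 nonhematologic nonhepatic toxicity, or >2-week cycle delay. MTD was the highest dose with DLT rate <0.30 in ≥9 evaluable patients. Dosing was IV every 3 weeks (0.2–3.7 mg/kg) or every 2 weeks (2.1, 2.8, 3.2 mg/kg).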"}, "[2]": {"assay": "Immunogenicity: anti-drug antibodies and neutralizing antibodies", "assay_type": "in vivo, human", "summary_of_the_method": "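Anti-drug antibodies were measured by a validated electrochemiluminescent assay. Samples were taken on days 1 and 15 of cycle 1, day 1 of each later cycle, and at end of treatment. ADA-positive samples were tested for neutralizing antibodies by a validated competitive ligand-binding electrochemiluminescent method.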"}, "[3]": {"test_system": "platinum-resistant ovarian cancer", "assay": "Objective tumor response by RECIST v1.1, ovarian cancer", "assay_type": "in vivo, human", "summary_of_the_method": "(§1)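 Investigators assessed tumor response by RECIST v1.1 every 6 weeks (every-3-weeks cohorts) or every 8 weeks (every-2-weeks cohorts). CR and PR in expansion cohorts were confirmed by repeat assessment at least 4 weeks later, and ORR was calculated. NSCLC patients were preselected for moderate-to-high tumor PTK7 by IHC. Later TNBC patients were preselected for moderately high-to-high PTK7. Ovarian cancer patients were platinum-resistant and not preselected.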"}, "advanced NSCLC": {"test_system": "advanced NSCLC", "assay": "Objective tumor response by RECIST v1.1, NSCLC", "assay_type": "in vivo, human", "summary_of_the_method": "as §1"}, "advanced TNBC": {"test_system": "advanced TNBC", "assay": "Objective tumor response by RECIST v1.1, TNBC", "assay_type": "in vivo, human", "conditions": "every 3 weeks", "summary_of_the_method": "as §1"}, "CYP3A4": {"biological_target": "CYP3A4 (Homo sapiens, UniProt P08684)", "sequence (P08684 whole entry)": "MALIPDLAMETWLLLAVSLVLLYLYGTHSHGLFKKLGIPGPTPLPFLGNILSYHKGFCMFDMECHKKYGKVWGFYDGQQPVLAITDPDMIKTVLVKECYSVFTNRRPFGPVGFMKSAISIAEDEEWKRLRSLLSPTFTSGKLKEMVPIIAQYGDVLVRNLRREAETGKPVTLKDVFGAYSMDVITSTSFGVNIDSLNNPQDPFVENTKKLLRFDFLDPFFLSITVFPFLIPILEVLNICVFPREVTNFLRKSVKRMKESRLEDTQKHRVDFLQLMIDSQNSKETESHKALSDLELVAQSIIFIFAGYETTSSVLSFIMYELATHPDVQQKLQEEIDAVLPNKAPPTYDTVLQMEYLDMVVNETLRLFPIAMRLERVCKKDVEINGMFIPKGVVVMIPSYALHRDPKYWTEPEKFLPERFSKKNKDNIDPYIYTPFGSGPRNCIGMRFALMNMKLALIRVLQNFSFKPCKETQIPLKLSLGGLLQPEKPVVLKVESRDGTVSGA", "assay": "Drug-drug interaction substudy with multiple-dose fluconazole", "assay_type": "in vivo", "conditions": "PF-06647020 co-administered with multiple-dose fluconazole, 11 patients", "summary_of_the_method": "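Single-dose test ADC was given alone in cycle 1 (reference) and co-administered with multiple-dose fluconazole in cycle 2 (test). Unconjugated payload exposure was measured as dose-normalized AUCinf and Cmax from noncompartmental analysis. Results were expressed as ratios of adjusted geometric means with 90% confidence intervals.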"}, "[4]": {"test_system": "patient-derived xenograft models", "conditions": "cited from earlier work"}, "[5]": {"conditions": "every 2 weeks, N = 19, (95% CI)"}, "[6]": {"conditions": "every 3 weeks, N = 44, (95% CI)"}, "[7]": {"conditions": "every 2 weeks, N = 6, (95% CI), NR, not reached"}, "[8]": {"conditions": "every 3 weeks, N = 25, (95% CI)"}}, "note": "Entries after “also recorded” stand apart in the source; their conditions may differ.", "data": [{"molecule": "B1", "values": [{"measurement": "DLT observed", "setting": "[1]; 2.8 mg/kg every 2 weeks, n = 10", "result": "grade 3 neutropenic infection in 1 patient"}, {"measurement": "DLT observed", "setting": "[1]; 3.2 mg/kg every 2 weeks, n = 12", "result": "grade 3 abdominal pain in 2 patients"}, {"measurement": "DLTs reported", "setting": "[1]; 3.7 mg/kg every 3 weeks (highest dose), n = 6, two DLTs", "result": "grade 3 headache and fatigue; also recorded: grade 3 headache and grade 3 fatigue"}, {"measurement": "DLT rate", "setting": "[1]; 3.7 mg/kg every 3 weeks, n = 6", "result": 33, "unit": "%"}, {"measurement": "MTD", "setting": "[1]; every 2 weeks regimen, dose levels 2.1-3.2 mg/kg", "result": "not reached"}, {"measurement": "MTD (estimated as protocol specified)", "setting": "[1]; every 3 weeks", "result": 2.8, "unit": "mg/kg"}, {"measurement": "RP2D (recommended phase II dose)", "setting": "[1]; every 3 weeks", "result": 2.8, "unit": "mg/kg"}, {"measurement": "patients with ADA at baseline (not boosted by treatment)", "setting": "[2]; every 2 weeks cohorts", "result": 4, "unit": "%"}, {"measurement": "patients with treatment-induced ADA and NAb", "setting": "[2]; every 2 weeks, 25 evaluable patients", "result": 4, "unit": "%"}, {"measurement": "infusion-related reaction in ADA-positive patient", "setting": "[2]; every 2 weeks, one patient, day 1 cycle 4, resolved same day", "result": "grade 2 IRR"}, {"measurement": "patients positive for treatment-induced ADA", "setting": "[2]; every 3 weeks, 108 evaluable patients", "result": 10.2, "unit": "%"}, {"measurement": "CR (number)", "setting": "[3]; 2.1 mg/kg every 3 weeks", "result": 1}, {"measurement": "CR (number)", "setting": "[3]; 2.8 mg/kg every 2 weeks", "result": 1}, {"measurement": "PR (number)", "setting": "[3]; 2.8 mg/kg every 2 weeks", "result": 2}, {"measurement": "CR (number)", "setting": "[3]; 3.2 mg/kg every 2 weeks", "result": 1}, {"measurement": "PR (number)", "setting": "[3]; 3.2 mg/kg every 2 weeks", "result": 1}, {"measurement": "overall objective response rate", "setting": "[3]; both regimens, n = 63", "result": 27, "unit": "%"}, {"measurement": "patients achieving CR", "setting": "[3]; every 2 weeks", "result": 11, "unit": "%"}, {"measurement": "patients achieving PR", "setting": "[3]; every 2 weeks", "result": 16, "unit": "%"}, {"measurement": "ORR", "setting": "[3]; [5]", "result": "26 (9–51) %"}, {"measurement": "mDOR", "setting": "[3]; [5]", "result": "6.5 (3.9–8.3) mo"}, {"measurement": "mPFS", "setting": "[3]; [5]", "result": "3.8 (3.1–7.4) mo"}, {"measurement": "patients achieving CR", "setting": "[3]; every 3 weeks", "result": 7, "unit": "%"}, {"measurement": "patients achieving PR", "setting": "[3]; every 3 weeks", "result": 21, "unit": "%"}, {"measurement": "ORR", "setting": "[3]; [6]", "result": "27 (15–43) %"}, {"measurement": "mDOR", "setting": "[3]; [6]", "result": "4.2 (2.8–8.3) mo"}, {"measurement": "mPFS", "setting": "[3]; [6]", "result": "2.9 (2.3–5.5) mo"}, {"measurement": "PRs (number)", "setting": "advanced NSCLC; 2.8 mg/kg every 3 weeks", "result": 4}, {"measurement": "PRs (number)", "setting": "advanced NSCLC; 3.2 mg/kg every 2 weeks", "result": 2}, {"measurement": "overall objective response rate", "setting": "advanced NSCLC; both regimens, n = 31", "result": 19, "unit": "%"}, {"measurement": "CR", "setting": "advanced NSCLC; every 2 weeks, N = 6", "result": 0, "unit": "N"}, {"measurement": "PR", "setting": "advanced NSCLC; every 2 weeks, N = 6", "result": 2, "unit": "N"}, {"measurement": "ORR", "setting": "advanced NSCLC; every 2 weeks, N = 6, (95% CI)", "result": "33 (4–78) %"}, {"measurement": "mDOR", "setting": "advanced NSCLC; [7]", "result": "NR (3.7–NR)"}, {"measurement": "mPFS", "setting": "advanced NSCLC; [7]", "result": "2.7 (1.0–NR) mo"}, {"measurement": "CR", "setting": "advanced NSCLC; every 3 weeks, N = 25", "result": 0, "unit": "N"}, {"measurement": "PR", "setting": "advanced NSCLC; every 3 weeks, N = 25", "result": 4, "unit": "N"}, {"measurement": "ORR", "setting": "advanced NSCLC; [8]", "result": "16 (5–36) %"}, {"measurement": "mDOR", "setting": "advanced NSCLC; [8]", "result": "5.7 (1.5–9.9) mo"}, {"measurement": "mPFS", "setting": "advanced NSCLC; [8]", "result": "2.9 (1.4–6.1) mo"}, {"measurement": "CR", "setting": "advanced TNBC; N = 29", "result": 0, "unit": "N"}, {"measurement": "PR", "setting": "advanced TNBC; N = 29", "result": 6, "unit": "N"}, {"measurement": "ORR", "setting": "advanced TNBC; N = 29, (95% CI)", "result": "21 (8–40) %"}, {"measurement": "mDOR", "setting": "advanced TNBC; N = 29, (95% CI)", "result": "4.3 (1.3–10.2) mo"}, {"measurement": "mPFS", "setting": "advanced TNBC; N = 29, (95% CI)", "result": "1.5 (1.4–4.3) mo"}, {"measurement": "impact of fluconazole co-administration on overall exposure", "setting": "CYP3A4", "result": "did not have a notable impact"}, {"measurement": "antitumor activity compared with standard chemotherapy", "setting": "[4]; patient-derived xenograft models", "result": "greater antitumor activity than standard chemotherapy"}, {"measurement": "antitumor effect in patient-derived xenograft models", "setting": "[4]; preclinical", "result": "sustained tumor regression"}, {"measurement": "effect on tumor-initiating cells (TICs)", "setting": "[4]; serial transplantation experiments", "result": "reduced the frequency of TICs"}]}]}
